This note sets out measurements from ChEMBL document CHEMBL4819139, “Green synthesis of therapeutically active 1,3,4-oxadiazoles as antioxidants, selective COX-2 inhibitors and their in silico studies” (Bioorg Med Chem Lett, 2021).

Converted amounts (≈) assume the structure as drawn.

Experiment [1] addresses Prostaglandin G/H synthase 1 (Homo sapiens, UniProt P23219). Nature of the experiment: Inhibition of COX-1 (unknown origin).
In experiment [2] the target is T1, Prostaglandin G/H synthase 2 (Homo sapiens, UniProt P35354).
T1 sequence (P35354 whole entry): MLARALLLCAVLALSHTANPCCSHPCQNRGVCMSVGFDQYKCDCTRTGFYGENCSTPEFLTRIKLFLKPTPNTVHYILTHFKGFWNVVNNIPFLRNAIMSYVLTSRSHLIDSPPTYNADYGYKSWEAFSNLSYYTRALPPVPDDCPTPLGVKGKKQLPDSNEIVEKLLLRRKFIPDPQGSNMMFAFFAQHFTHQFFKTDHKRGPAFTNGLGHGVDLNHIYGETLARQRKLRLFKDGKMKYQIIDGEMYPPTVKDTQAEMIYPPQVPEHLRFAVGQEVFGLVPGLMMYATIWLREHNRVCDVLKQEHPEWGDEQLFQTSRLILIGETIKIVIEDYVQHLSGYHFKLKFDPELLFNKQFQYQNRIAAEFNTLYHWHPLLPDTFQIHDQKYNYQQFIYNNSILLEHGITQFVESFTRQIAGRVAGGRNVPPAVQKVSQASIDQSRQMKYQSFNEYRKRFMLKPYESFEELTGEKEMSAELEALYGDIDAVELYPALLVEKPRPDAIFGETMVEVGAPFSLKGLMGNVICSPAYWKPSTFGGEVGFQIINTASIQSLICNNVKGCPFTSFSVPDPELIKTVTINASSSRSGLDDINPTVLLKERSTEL
Nature of the experiment: Inhibition of COX-2 (unknown origin). A digest of the protocol:
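Percent COX-2 inhibition was measured at several compound concentrations. Mefenamic acid served as the reference standard.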

Experiment [3] can be described thus: Antioxidant activity assessed as DPPH free radical scavenging activity in iron free medium. It is filed as functional. For orientation: The DPPH test is a chemical assay of radical scavenging.

Chain of Prostaglandin G/H synthase 1 (P23219 whole entry): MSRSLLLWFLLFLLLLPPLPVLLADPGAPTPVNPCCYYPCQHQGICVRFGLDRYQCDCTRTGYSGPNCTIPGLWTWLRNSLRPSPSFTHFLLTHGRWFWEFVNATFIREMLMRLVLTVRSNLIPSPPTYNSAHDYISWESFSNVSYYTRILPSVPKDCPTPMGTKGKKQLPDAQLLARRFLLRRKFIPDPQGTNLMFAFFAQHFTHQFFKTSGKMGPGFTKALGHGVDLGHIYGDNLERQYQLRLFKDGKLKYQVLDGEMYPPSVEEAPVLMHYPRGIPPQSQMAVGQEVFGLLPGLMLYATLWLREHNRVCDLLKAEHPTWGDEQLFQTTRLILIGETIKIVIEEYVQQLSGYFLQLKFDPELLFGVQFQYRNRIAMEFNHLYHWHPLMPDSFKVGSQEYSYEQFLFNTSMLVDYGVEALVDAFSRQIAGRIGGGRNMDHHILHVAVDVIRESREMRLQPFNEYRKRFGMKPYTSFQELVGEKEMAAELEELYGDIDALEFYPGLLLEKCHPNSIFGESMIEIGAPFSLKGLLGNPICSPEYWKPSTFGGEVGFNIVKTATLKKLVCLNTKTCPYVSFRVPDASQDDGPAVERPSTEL

As to `Cc1cc(C)c2c(CSc3nnc(CSc4nc5ccccc5o4)o3)cc(=O)oc2c1`, the figures for the IC50 in experiment [1], in experiment [2] and in experiment [3] were 1120 µM, 55.4 µM and 33.41 µg/mL (≈ 74 µM), respectively.
As for `O=c1cc(CSc2nnc(CSc3nc4ccccc4o3)o2)c2ccc3ccccc3c2o1`, the IC50 (usually the concentration that gives 50% inhibition) in experiment [1] is 919 µM; in experiment [2], 27.1 µM; in experiment [3] it was 23.71 µg/mL (≈ 50.1 µM).
For `Cc1ccc2oc(=O)cc(CSc3nnc(CSc4nc5ccccc5o4)o3)c2c1`, the IC50 is 562 µM in experiment [1], 45.6 µM in experiment [2] and 24.04 µg/mL (≈ 54.9 µM) in experiment [3].
For `O=c1cc(CSc2nnc(CSc3nc4ccccc4o3)o2)c2c(ccc3ccccc32)o1` the same measures were 226 µM, 51.9 µM and 45.86 µg/mL (≈ 96.8 µM).
For the compound `O=c1cc(CSc2nnc(CSc3nc4cc(Cl)ccc4o3)o2)c2c(ccc3ccccc32)o1`, the IC50 was 642 µM in experiment [1], 34.8 µM in experiment [2] and 26.78 µg/mL (≈ 52.7 µM) in experiment [3].
For `O=c1cc(CSc2nnc(CSc3nc4cc(Cl)ccc4o3)o2)c2ccc3ccccc3c2o1` the same measures were 558 µM, 22.3 µM and 23.95 µg/mL (≈ 47.1 µM).
For `Cc1cc(C)c2c(CSc3nnc(CSc4nc5cc(Cl)ccc5o4)o3)cc(=O)oc2c1` the same measures were 505 µM, 27.2 µM and 26.98 µg/mL (≈ 55.5 µM).
Regarding `COc1ccc2oc(=O)cc(CSc3nnc(CSc4nc5cc(Cl)ccc5o4)o3)c2c1`, the IC50 was 1180 µM in experiment [1], 91.3 µM in experiment [2] and 52.85 µg/mL (≈ 108 µM) in experiment [3].
For `COc1ccc2oc(=O)cc(CSc3nnc(CSc4nc5ccccc5o4)o3)c2c1` the same measures were 230 µM, 72.6 µM and 63.09 µg/mL (≈ 139 µM).
For `Cc1ccc2c(CSc3nnc(CSc4nc5cc(Cl)ccc5o4)o3)cc(=O)oc2c1` the same measures were 308 µM, 29 µM and 27.73 µg/mL (≈ 58.8 µM).
For the compound `Cc1ccc2c(CSc3nnc(CSc4nc5ccccc5o4)o3)cc(=O)oc2c1`, the IC50 in experiment [1] was 199 µM; in experiment [2], 54.3 µM; in experiment [3], 49.87 µg/mL (≈ 114 µM).
Consider `Cc1ccc2oc(=O)cc(CSc3nnc(CSc4nc5cc(Cl)ccc5o4)o3)c2c1`, for which the IC50 is 437 µM in experiment [1], 115 µM in experiment [2] and 48.69 µg/mL (≈ 103 µM) in experiment [3].
In the case of `O=C1O[C@H]([C@@H](O)CO)C(O)=C1O` [ASCORBIC ACID], the IC50 in experiment [3] is 25.74 µg/mL (≈ 146 µM).
As to `Cc1cccc(Nc2ccccc2C(=O)O)c1C` [MEFENAMIC ACID], the IC50 in experiment [1] is 772 µM; in experiment [2] it was 104 µM.
